Results pooled from the literature.
Each line is one published result; the experiments were not run side by side.
Target: Ephrin type-A receptor 2 (EPHA2, Homo sapiens, UniProt P29317)

With `C[C@H]1CCN(c2nccc(-c3cnn4ncccc34)n2)C1` the remaining binding was 100% (binding; 1 µM).
For `O=C(c1ccc(Nc2nccc(-c3cc4ccccc4s3)n2)cc1)N1CCC(N2CCCC2)CC1`, the remaining binding was 65% (binding, competition with immobilised ligand; 1 µM).
`N[C@@H]1CCN(c2nccc(-c3cnn4ncccc34)n2)C1` has a remaining binding of 100% (binding; 1 µM).
For `c1cncc(-c2cccc(Nc3nccc(NC4CCCCC4)n3)c2)c1`, the remaining binding was 83% (binding, competition with immobilised ligand; 10 µM).
`O=C(Nc1c[nH]nc1C(=O)NC1CCNCC1)c1cc(F)cc(F)c1` has a remaining binding of 100% (binding, competition with immobilised ligand; 1 µM).
With `Cc1cnn2ncc(-c3ccnc(N(C)C)n3)c2c1` the remaining binding was 95% (binding; 1 µM).
`C[C@@H]1CN(c2cc(-c3n[nH]c4ccc(OC5(C)CC5)cc34)ncn2)C[C@H](C)O1` has a remaining binding of 72% (cell-free assay, competition with immobilised ligand; 0.1 µM).
`CCN1CCN(Cc2ccc(C(=O)Nc3ccc(C)c(Oc4ccc5c(c4)CC(=O)N5)c3)cc2C(F)(F)F)CC1` has a remaining binding of 73% (binding, competition with immobilised ligand; 1 µM).
With `O=C(c1ccc(Nc2ncc(Cl)c(-c3ccc(Cl)s3)n2)cc1)N1CCC(N2CCCC2)CC1` the remaining binding was 100% (binding, competition with immobilised ligand; 1 µM).
The remaining binding of `CN(c1nccc(-c2cnn3ncccc23)n1)C1CC1` is reported as 99% (binding; 1 µM).
`C[C@@H]1CN(c2ccc3ncc(-c4ccc5[nH]nc(C6CC6)c5c4)n3n2)C[C@H](C)O1` gave a remaining binding of 100% (binding, competition with immobilised ligand; 0.5 µM).
For `C[C@H](c1ccc(F)cc1)N(Cc1cccc(C(=O)O)c1)C(=O)c1cnc2ccccc2c1`, the remaining binding was 100% (cell-free assay, competition with immobilised ligand; 1 µM).
`Nc1ncc2c(n1)-c1c([nH]c3ccc(C#CC4CC4)cc13)CCCC2` has a remaining binding of 100% (binding, competition with immobilised ligand; 1 µM).
With `CCC(=N\O)/C(C)=C/c1ccc(F)cc1` the remaining binding was 84% (cell-free assay, competition with immobilised ligand; 1 µM).
For `COc1ncc2cc3ccccc3nc2c1C#N`, the remaining binding was 96% (cell-free assay, competition with immobilised ligand; 5 µM).
`Cn1nc(C(=O)NCc2ccc(C(=O)O)cc2)cc1-c1ccc2[nH]ccc2c1` has a remaining binding of 95% (cell-free assay, competition with immobilised ligand; 0.1 µM).
For `CN(C)c1nccc(-c2cnc3ncccn23)n1`, the remaining binding was 100% (binding; 1 µM).
`CN(C)C(=O)Cn1cc(-c2nc([C@@](C)(c3ccc(-c4cnc(N)nc4)cc3)C3CC3)no2)cn1` gave a remaining binding of 100% (cell-free assay, competition with immobilised ligand; 1 µM).
With `c1cnn2ncc(-c3ccnc(N4CCC45COC5)n3)c2c1` the remaining binding was 94% (binding; 1 µM).
The remaining binding of `O=C(NCc1ncc(C(F)(F)F)cc1Cl)c1ccc2c(c1)C1(CCS(=O)(=O)CC1)[C@@H](C1CC1)N2S(=O)(=O)c1ccc(F)cc1` is reported as 84% (cell-free assay, competition with immobilised ligand; 1 µM).
`FC(F)(F)Oc1cccc(-c2cnc3ccc(-c4ccncc4)nn23)c1` gave a remaining binding of 80% (cell-free assay, competition with immobilised ligand; 5 µM).
With `COc1cnc(Nc2cccc(S(N)(=O)=O)c2)nc1N1CCN(c2ccccc2)C(=O)C1` the remaining binding was 99% (binding, competition with immobilised ligand; 1 µM).
`CN(C)c1ncc(F)c(-c2cnn3ncccc23)n1` gave a remaining binding of 80% (binding; 1 µM).
For `N#Cc1ccccc1CSc1nnc2c(n1)[nH]c1ccccc12`, the remaining binding was 87% (binding, competition with immobilised ligand; 10 µM).
With `O=C(c1ccc(Nc2ncc(Cl)c(-c3cc4ccccc4s3)n2)cc1)N1CCC(N2CCCC2)CC1` the remaining binding was 60% (binding, competition with immobilised ligand; 1 µM).
`NS(=O)(=O)c1cc(NC(=O)Cc2ccccc2)ccc1Oc1cccc(Cl)c1` has a remaining binding of 91% (cell-free assay, competition with immobilised ligand; 1 µM).
